Experimental data taken from PMC7820547 (iScience, 2021).
Positions count from the first letter of the chain named.

Experiments:
hSHMT1 WT = molecular target: T1, hSHMT1 WT (Homo sapiens, UniProt P34896); assay: Surface plasmon resonance binding of Gly-DCA to hSHMT1 WT
T1 sequence (P34896 1-483): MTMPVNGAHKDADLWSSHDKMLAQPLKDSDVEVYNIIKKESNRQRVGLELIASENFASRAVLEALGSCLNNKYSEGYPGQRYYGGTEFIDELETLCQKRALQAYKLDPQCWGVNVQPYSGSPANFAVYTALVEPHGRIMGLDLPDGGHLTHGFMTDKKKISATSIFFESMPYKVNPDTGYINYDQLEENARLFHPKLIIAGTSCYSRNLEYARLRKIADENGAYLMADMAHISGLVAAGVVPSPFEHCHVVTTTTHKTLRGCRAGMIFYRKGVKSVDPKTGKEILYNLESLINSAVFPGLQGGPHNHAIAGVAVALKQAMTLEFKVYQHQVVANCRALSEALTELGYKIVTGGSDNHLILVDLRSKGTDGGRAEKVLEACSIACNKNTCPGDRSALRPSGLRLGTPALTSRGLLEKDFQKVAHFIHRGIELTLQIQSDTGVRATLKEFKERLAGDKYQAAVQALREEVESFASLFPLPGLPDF
How it was run: (§1)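 His6-hSHMT1, wild type or point mutant, was captured fresh on an NTA sensor chip each cycle. Contact 30 s, dissociation 300 s; Kd by Scatchard analysis.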

hSHMT1 E75L = molecular target: T2, hSHMT1 E75L (Homo sapiens, UniProt P34896, E75L); assay: Surface plasmon resonance binding of Gly-DCA to mutant hSHMT1 E75L
T2 sequence (P34896 1-483 E75L): T1 sequence (P34896 1-483) with E75L
How it was run: as §1

hSHMT1 R402A = molecular target: T3, hSHMT1 R402A (Homo sapiens, UniProt P34896, R402A); assay: Surface plasmon resonance binding of Gly-DCA to mutant hSHMT1 R402A; conditions: SPR, 25°C
T3 sequence (P34896 1-483 R402A): T1 sequence (P34896 1-483) with R402A
How it was run: as §1

hSHMT2 WT = molecular target: T4, hSHMT2 WT (Homo sapiens, UniProt P34897); assay: Surface plasmon resonance binding of Gly-DCA to hSHMT2 WT
T4 sequence (P34897 30-504): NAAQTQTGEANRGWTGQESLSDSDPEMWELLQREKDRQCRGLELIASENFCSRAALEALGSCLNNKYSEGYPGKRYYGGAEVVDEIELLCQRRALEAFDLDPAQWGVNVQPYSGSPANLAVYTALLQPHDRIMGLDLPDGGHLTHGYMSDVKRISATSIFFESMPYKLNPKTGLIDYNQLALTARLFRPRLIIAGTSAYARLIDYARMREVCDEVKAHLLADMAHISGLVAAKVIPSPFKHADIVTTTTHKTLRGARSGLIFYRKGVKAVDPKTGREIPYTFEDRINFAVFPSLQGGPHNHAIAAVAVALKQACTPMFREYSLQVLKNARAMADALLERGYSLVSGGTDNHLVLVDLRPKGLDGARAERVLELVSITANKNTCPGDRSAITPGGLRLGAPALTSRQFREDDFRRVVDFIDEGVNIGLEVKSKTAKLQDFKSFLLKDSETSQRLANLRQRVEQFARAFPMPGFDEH
How it was run: (§2)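 Wild-type or mutant His6-hSHMT2 was captured on an NTA sensor chip in each cycle. Analyte (test compound) was run at 0.8, 0.4, 0.2, 0.1, 0.05 and 0.025 µM in 10 mM HEPES pH 7.5, 200 mM NaCl, 2 mM β-mercaptoethanol, 50 µM PLP, 0.01% Tween 20 and 5% DMSO. Contact 30 s, dissociation 300 s; Scatchard-derived Kd.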

hSHMT2 E98L = molecular target: T5, hSHMT2 E98L (Homo sapiens, UniProt P34897, E98L); assay: Surface plasmon resonance binding of Gly-DCA to mutant hSHMT2 E98L; conditions: SPR, 25°C
T5 sequence (P34897 30-504 E98L): T4 sequence (P34897 30-504) with E69L
How it was run: as §2

hSHMT2 R425A = molecular target: T6, hSHMT2 R425A (Homo sapiens, UniProt P34897, R425A); assay: Surface plasmon resonance binding of Gly-DCA to mutant hSHMT2 R425A; conditions: SPR, 25°C
T6 sequence (P34897 30-504 R425A): T4 sequence (P34897 30-504) with R396A
How it was run: as §2

hSHMT2 [1] = molecular target: T7, hSHMT2 (Homo sapiens, UniProt P34897); assay: Isothermal titration calorimetry; assay type: binding
T7 sequence (P34897 30-504): T4 sequence (P34897 30-504)
How it was run: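 Purified His6-hSHMT2 (28.9 µM) in the cell was titrated with 300 µM test compound from the syringe at 37 °C, stirring 750 rpm. One small initial injection, then 12 injections at 180 s intervals; thermodynamic parameters were calculated from the titration.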

hSHMT1 [2] = molecular target: T8, hSHMT1 (Homo sapiens, UniProt P34896); assay: Differential scanning calorimetry; assay type: binding; conditions: DSC, 50 μM Gly-DCA, 18 μM hSHMT1; Tm without ligand 69.6°C
T8 sequence (P34896 1-483): T1 sequence (P34896 1-483)
How it was run: (§3)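 Recombinant His6-tagged human enzyme from E. coli BL21(DE3)pLysS, Ni-NTA then gel filtration. Scanned 20 to 110 °C at 1 °C/min in 10 mM HEPES pH 7.5, 0.5 mM EDTA, 2 mM β-mercaptoethanol and 1% DMSO, with 18 µM (1.0 mg/mL) enzyme and 50 µM test compound. hSHMT1 used 100 mM NaCl and no PLP; hSHMT2 used 200 mM NaCl and 50 µM PLP. Non-two-state denaturation model fitted.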

hSHMT2 [3] = molecular target: T7, hSHMT2; assay: Differential scanning calorimetry; assay type: binding; conditions: DSC, 50 μM Gly-DCA, 18 μM hSHMT2, 50 μM PLP; Tm without ligand 65.1°C
How it was run: as §3

hSHMT1 [4] = molecular target: T8, hSHMT1; conditions: ITC, ref Nonaka et al., 2019, cited from earlier work
hSHMT2 [5] = molecular target: T7, hSHMT2; assay: Inhibition assay of Ser-Gly conversion; assay type: biochemical
[6] = ITC, 37°C, pH 7.5, 200 mM NaCl, 50 μM PLP

Kd (hSHMT1 WT) | Kd (hSHMT1 E75L) | binding affinity for hSHMT1 R402A (hSHMT1 R402A) | Kd (hSHMT2 WT) | binding affinity for hSHMT2 E98L (hSHMT2 E98L) | binding affinity for hSHMT2 R425A (hSHMT2 R425A) | Kd (hSHMT2 [1]) | hSHMT2 N (stoichiometry, binding ratio) (hSHMT2 [1]; ITC, 37°C) | hSHMT2 ΔG (hSHMT2 [1]; [6]) | hSHMT2 ΔH (hSHMT2 [1]; [6]) | hSHMT2 −TΔS (hSHMT2 [1]; [6]) | Tm of hSHMT1 w/ Gly-DCA (hSHMT1 [2]) | Tm of hSHMT2 w/ Gly-DCA (hSHMT2 [3]) | IC50 (hSHMT2 [5]) | Compound | hSHMT1 ΔG (hSHMT1 [4]; 100 mM NaCl, 0 µM PLP) | hSHMT1 ΔH (hSHMT1 [4]; 100 mM NaCl, 0 µM PLP) | hSHMT1 −TΔS (hSHMT1 [4]; 100 mM NaCl, 0 µM PLP) | hSHMT1 N (stoichiometry, binding ratio) (hSHMT1 [4]) | Kd (hSHMT1 [4]; read-out: hSHMT1 Kd, 100 mM NaCl, 0 µM PLP)
7.6 µM | 73.5 µM | too weak to quantitate | 64 nM | too weak to quantitate | too weak to quantitate | 250 nM | 0.83 | -9.4 kcal/mol | -8.6 kcal/mol | -0.8 kcal/mol | 78.8 °C | 77.4 °C | – | CC(CCC(=O)NCC(=O)O)C1CCC2C3CCC4CC(O)CCC4(C)C3CC(O)C12C (stereo not shown) [Gly-DCA, glycodeoxycholic acid] | -7.4 kcal/mol | -2.2 kcal/mol | -5.2 kcal/mol | 1.06 | 5.7 µM
– | – | – | – | – | – | – | – | – | – | – | – | – | 2600 nM | C[C@H](CCC(=O)NCCS(=O)(=O)O)[C@H]1CC[C@H]2[C@@H]3CC[C@@H]4C[C@H](O)CC[C@]4(C)[C@H]3CC[C@]12C [Tau-LCA, taurolithocholic acid] | – | – | – | – | –
